Measured values: ChEMBL document CHEMBL5550111, “Design, synthesis and biological evaluation of aryloxy thiophosphoramidate triesters of anticancer nucleoside analogues” (Bioorg Med Chem, 2024)

Key:
5637 [1] = experiment: Cytotoxicity against human 5637 cells assessed as maximum inhibition of cell viability upto 198 uM incubated for 72 hrs by MTS assay relative to control; format: functional; conditions: up to 198 µM
Summary of the method: (§1)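 Cells seeded at 0.5 to 100 × 10^3 per well the day before drug addition, then exposed to compound for 72 h. MTS added afterwards, with a further 4 h at 37 °C, and absorbance read. Tested in duplicate at 9 serial 3.16-fold dilutions, top concentration 198 μM. MI% is the maximum inhibition of viability across the tested range.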

CAKI-2 [2] = experiment: Cytotoxicity against human CAKI-2 cells assessed as maximum inhibition of cell viability upto 198 uM incubated for 72 hrs by MTS assay relative to control; format: functional; conditions: up to 198 µM; summary of the method: as §1
KG-1 [3] = experiment: Cytotoxicity against human KG-1 cells assessed as maximum inhibition of cell viability upto 198 uM incubated for 72 hrs by MTS assay relative to control; format: functional; conditions: up to 198 µM; summary of the method: as §1
5637 [4] = experiment: Cytotoxicity against human 5637 cells assessed as inhibition of cell viability incubated for 72 hrs by MTS assay; format: functional, cell-based; conditions: Homo sapiens, 5637, 72 h
Summary of the method: (§2)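 Cells seeded at 0.5 to 100 × 10^3 per well the day before treatment, then exposed for 72 h to 9 serial concentrations (3.16-fold dilutions, top 198 μM), in duplicate. MTS added for a final 4 h at 37 °C and absorbance read. IC50 is the concentration giving 50% loss of viability. MI% is the maximum inhibition over the tested range.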

RL [5] = experiment: Cytotoxicity against human RL cells assessed as maximum inhibition of cell viability upto 198 uM incubated for 72 hrs by MTS assay relative to control; format: functional; conditions: up to 198 µM; summary of the method: as §1
HepG2 [6] = experiment: Cytotoxicity against human HepG2 cells assessed as inhibition of cell viability incubated for 72 hrs by MTS assay; format: functional, cell-based; conditions: HepG2, 72 h; summary of the method: as §2
A498 [7] = experiment: Cytotoxicity against human A498 cells assessed as maximum inhibition of cell viability upto 198 uM incubated for 72 hrs by MTS assay relative to control; format: functional; conditions: up to 198 µM; summary of the method: as §1
[8] = Cytotoxicity against human T24/83 cells assessed as inhibition of cell viability incubated for 72 hrs by MTS assay; format: functional, cell-based; conditions: T24/83, 72 h; summary of the method: as §2
K562 [9] = experiment: Cytotoxicity against human K562 cells assessed as inhibition of cell viability incubated for 72 hrs by MTS assay; format: functional, cell-based; conditions: K562, 72 h; summary of the method: as §2
[10] = Cytotoxicity against human ACHN-luc2 cells assessed as inhibition of cell viability incubated for 72 hrs by MTS assay; format: functional, cell-based; conditions: ACHN-luc2, 72 h; summary of the method: as §2
HL-60 [11] = experiment: Cytotoxicity against human HL-60 cells assessed as maximum inhibition of cell viability upto 198 uM incubated for 72 hrs by MTS assay relative to control; format: functional; conditions: up to 198 µM; summary of the method: as §1
MCF7 [12] = experiment: Cytotoxicity against human MCF7 cells assessed as maximum inhibition of cell viability upto 198 uM incubated for 72 hrs by MTS assay relative to control; format: functional; conditions: up to 198 µM; summary of the method: as §1
PC-3 [13] = experiment: Cytotoxicity against human PC-3 cells assessed as inhibition of cell viability incubated for 72 hrs by MTS assay; format: functional, cell-based; conditions: PC-3, 72 h; summary of the method: as §2
A498 [14] = experiment: Cytotoxicity against human A498 cells assessed as inhibition of cell viability incubated for 72 hrs by MTS assay; format: functional, cell-based; conditions: A498, 72 h; summary of the method: as §2
MCF7 [15] = experiment: Cytotoxicity against human MCF7 cells assessed as inhibition of cell viability incubated for 72 hrs by MTS assay; format: functional, cell-based; conditions: MCF7, 72 h
MIA PaCa-2 [16] = experiment: Cytotoxicity against human MIA PaCa-2 cells assessed as maximum inhibition of cell viability upto 198 uM incubated for 72 hrs by MTS assay relative to control; format: functional; conditions: up to 198 µM; summary of the method: as §1
CAKI-2 [17] = experiment: Cytotoxicity against human CAKI-2 cells assessed as inhibition of cell viability incubated for 72 hrs by MTS assay; format: functional, cell-based; conditions: CAKI-2, 72 h; summary of the method: as §2
MDA-MB-231 [18] = experiment: Cytotoxicity against human MDA-MB-231 cells assessed as maximum inhibition of cell viability upto 198 uM incubated for 72 hrs by MTS assay relative to control; format: functional; conditions: up to 198 µM; summary of the method: as §1
COLO 205 [19] = experiment: Cytotoxicity against human COLO 205 cells assessed as inhibition of cell viability incubated for 72 hrs by MTS assay; format: functional, cell-based; conditions: COLO 205, 72 h; summary of the method: as §2
RL [20] = experiment: Cytotoxicity against human RL cells assessed as inhibition of cell viability incubated for 72 hrs by MTS assay; format: functional, cell-based; summary of the method: as §2
MDA-MB-231 [21] = experiment: Cytotoxicity against human MDA-MB-231 cells assessed as inhibition of cell viability incubated for 72 hrs by MTS assay; format: functional, cell-based; conditions: MDA-MB-231, 72 h; summary of the method: as §2
HT-29 [22] = experiment: Cytotoxicity against human HT-29 cells assessed as inhibition of cell viability incubated for 72 hrs by MTS assay; format: functional, cell-based; conditions: HT-29, 72 h; summary of the method: as §2
[23] = Cytotoxicity against human T24/83 cells assessed as maximum inhibition of cell viability upto 198 uM incubated for 72 hrs by MTS assay relative to control; format: functional; conditions: up to 198 µM; summary of the method: as §1
HT-29 [24] = experiment: Cytotoxicity against human HT-29 cells assessed as maximum inhibition of cell viability upto 198 uM incubated for 72 hrs by MTS assay relative to control; format: functional; conditions: up to 198 µM; summary of the method: as §1
MIA PaCa-2 [25] = experiment: Cytotoxicity against human MIA PaCa-2 cells assessed as inhibition of cell viability incubated for 72 hrs by MTS assay; format: functional, cell-based; conditions: MIA PaCa-2, 72 h; summary of the method: as §2
PC-3 [26] = experiment: Cytotoxicity against human PC-3 cells assessed as maximum inhibition of cell viability upto 198 uM incubated for 72 hrs by MTS assay relative to control; format: functional; conditions: up to 198 µM; summary of the method: as §1
K562 [27] = experiment: Cytotoxicity against human K562 cells assessed as maximum inhibition of cell viability upto 198 uM incubated for 72 hrs by MTS assay relative to control; format: functional; conditions: up to 198 µM; summary of the method: as §1
MOLT-4 [28] = experiment: Cytotoxicity against human MOLT-4 cells assessed as maximum inhibition of cell viability upto 198 uM incubated for 72 hrs by MTS assay relative to control; format: functional; conditions: up to 198 µM; summary of the method: as §1
HL-60 [29] = experiment: Cytotoxicity against human HL-60 cells assessed as inhibition of cell viability incubated for 72 hrs by MTS assay; format: functional, cell-based; conditions: HL-60, 72 h; summary of the method: as §2
KG-1 [30] = experiment: Cytotoxicity against human KG-1 cells assessed as inhibition of cell viability incubated for 72 hrs by MTS assay; format: functional, cell-based; conditions: KG-1, 72 h; summary of the method: as §2
MOLT-4 [31] = experiment: Cytotoxicity against human MOLT-4 cells assessed as inhibition of cell viability incubated for 72 hrs by MTS assay; format: functional, cell-based; conditions: MOLT-4, 72 h; summary of the method: as §2
HepG2 [32] = experiment: Cytotoxicity against human HepG2 cells assessed as maximum inhibition of cell viability upto 198 uM incubated for 72 hrs by MTS assay relative to control; format: functional; conditions: up to 198 µM; summary of the method: as §1
COLO 205 [33] = experiment: Cytotoxicity against human COLO 205 cells assessed as maximum inhibition of cell viability upto 198 uM incubated for 72 hrs by MTS assay relative to control; format: functional; conditions: up to 198 µM; summary of the method: as §1
[34] = Cytotoxicity against human ACHN-luc2 cells assessed as maximum inhibition of cell viability upto 198 uM incubated for 72 hrs by MTS assay relative to control; format: functional; conditions: up to 198 µM; summary of the method: as §1

Work on `C[C@H](NP(=O)(OC[C@@H]1C[C@@H](O)[C@H](n2cnc3c(N)ncnc32)O1)Oc1ccccc1)C(=O)OCc1ccccc1` (some centres undefined) [FOSDESDENOSINE SIPALABENAMIDE] yielded an Imax 5637 [1] of 100%, an Imax (CAKI-2 [2]) of 78% and an Imax (KG-1 [3]) of 92%. It also gave an IC50 5637 [4] of 47.5 µM, an Imax (RL [5]) of 94% and an IC50 (HepG2 [6]) of 25.2 µM. The Imax (A498 [7]) was 82%, the IC50 [8] was 31.4 µM and the IC50 (K562 [9]) was 10.3 µM. The IC50 [10] was 112 µM, the Imax (HL-60 [11]) was 101% and the Imax (MCF7 [12]) was 90%. For the same molecule, the IC50 (PC-3 [13]) was 51.2 µM, the IC50 (A498 [14]) was 58.1 µM and the IC50 (MCF7 [15]) was 3.69 µM. It also gave an Imax (MIA PaCa-2 [16]) of 95%, an IC50 (CAKI-2 [17]) of 102 µM and an Imax (MDA-MB-231 [18]) of 79%. It also gave an IC50 (COLO 205 [19]) of 27.8 µM, an IC50 (RL [20]) of 34.6 µM and an IC50 (MDA-MB-231 [21]) of 19.4 µM. It also gave an IC50 (HT-29 [22]) of 9.47 µM, an Imax [23] of 92% and an Imax (HT-29 [24]) of 96%. For the same molecule, the IC50 (MIA PaCa-2 [25]) was 7.41 µM, the Imax (PC-3 [26]) was 74% and the Imax (K562 [27]) was 83%. The Imax (MOLT-4 [28]) was 96%, the IC50 (HL-60 [29]) was 38.4 µM and the IC50 (KG-1 [30]) was 23.5 µM. For the same molecule, the IC50 (MOLT-4 [31]) was 4.67 µM, the Imax (HepG2 [32]) was 80% and the Imax (COLO 205 [33]) was 87%. The Imax [34] was 62%.
